Assay results reported in ChEMBL document CHEMBL1147433, “Design of small molecule ketoamide-based inhibitors of cathepsin K” (Bioorg Med Chem Lett, 2004).
pIC50: −log10 of the molar value.

Assays:
Cathepsin K [1] = target: T1, Cathepsin K (Homo sapiens, UniProt P43235); experiment: Inhibitory activity against human cathepsin K
T1 sequence (P43235 whole entry): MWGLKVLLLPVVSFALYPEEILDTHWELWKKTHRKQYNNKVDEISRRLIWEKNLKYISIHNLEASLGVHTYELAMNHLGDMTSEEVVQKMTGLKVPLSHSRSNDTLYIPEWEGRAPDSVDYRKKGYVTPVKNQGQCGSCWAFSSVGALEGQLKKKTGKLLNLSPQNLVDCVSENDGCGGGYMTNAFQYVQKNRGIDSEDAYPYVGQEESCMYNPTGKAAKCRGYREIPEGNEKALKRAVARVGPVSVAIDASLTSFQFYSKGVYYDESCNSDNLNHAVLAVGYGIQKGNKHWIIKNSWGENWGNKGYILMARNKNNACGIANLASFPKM
Outline: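 Recombinant human cathepsin K activity was measured by fluorescence with Cbz-Phe-Arg-AMC as the substrate, in 100 mM NaOAc, 10 mM DTT and 120 mM NaCl at pH 5.5. IC50 values are the mean of two or three inhibition assays. Individual data points within each experiment fell within a 3-fold range of each other.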

[2] = Half-life in rat; format: ADME, organism-based; conditions: in vivo
[3] = Oral bioavailability in rat; format: ADME, organism-based; conditions: in vivo
Cathepsin K [4] = target: T2, Cathepsin K (Rattus norvegicus, UniProt O35186); experiment: Inhibitory activity against rat cathepsin K
T2 sequence (O35186 whole entry): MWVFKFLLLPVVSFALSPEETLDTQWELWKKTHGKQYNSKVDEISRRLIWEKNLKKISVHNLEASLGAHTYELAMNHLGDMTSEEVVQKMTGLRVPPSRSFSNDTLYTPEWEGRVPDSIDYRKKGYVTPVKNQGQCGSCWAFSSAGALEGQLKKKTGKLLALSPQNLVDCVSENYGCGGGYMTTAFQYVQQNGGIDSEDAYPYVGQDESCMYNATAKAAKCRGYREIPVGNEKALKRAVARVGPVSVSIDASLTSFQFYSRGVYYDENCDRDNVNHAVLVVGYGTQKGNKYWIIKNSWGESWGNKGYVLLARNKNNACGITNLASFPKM

[5] = Clearance in rat; format: ADME, organism-based; conditions: in vivo, read-out: Clearance (C1)
[6] = PAPP (membrane permeability) in dog kidney cell monolayer assay; format: ADME, Canis lupus familiaris; conditions: read-out: Activity
[7] = Vss in rat; format: ADME, organism-based; conditions: in vivo, read-out: Vss

Compound	pIC50 (Cathepsin K [1])	other results
CCCC[C@H](NC(=O)OC(C)(C)C)C(=O)C(=O)NCc1cccs1	5.47	
CCCC[C@H](NC(=O)O[C@@H](CCCc1ccccc1)C(C)(C)C)C(=O)C(=O)N[C@H](C)c1ccccc1	5.85	
CCCC[C@H](NC(=O)OC(C)(C)C)C(=O)C(N)=O	5.23	
CCCC[C@H](NC(=O)OC(C)(C)C)C(=O)C(=O)NC	4.68	
CCCC[C@H](NC(=O)OC(C(C)C)C(C)C)C(=O)C(=O)N[C@H](C)c1ccccc1		half-life [2]: 4.83 h; bioavailability [3]: 3%; pIC50 (Cathepsin K [4]): 7.70; clearance [5]: 8.7 mL/min/kg; Papp [6]: 5.7 ×10⁻⁶ cm/s; Vd [7]: 1.9 L/kg
CCCC[C@H](NC(=O)OC(C1CCCC1)C1CCCC1)C(=O)C(=O)N[C@H](C)c1ccccc1	8.20	
CCCC[C@H](NC(=O)OC(C)(C)C)C(=O)C(=O)NC(C)(C)C	< 4.00	
CCCC[C@H](NC(=O)OC(C)(C)C)C(=O)C(=O)NCC	4.74	
CCCC[C@H](NC(=O)OC(C)(C)C)C(=O)C(=O)N(C)[C@H](C)c1ccccc1	< 4.00	
CCCC[C@H](NC(=O)OC(C)(C)C)C(=O)C(=O)NCCc1ccccc1	5.30	
CCCC[C@H](NC(=O)OC(C)(C)C)C(=O)C(=O)Nc1ccccc1	5.20	
CCCC[C@H](NC(=O)OC(C)(C)C)C(=O)C(=O)NC(C)C	5.04	
CCCC[C@H](NC(=O)OC(C)(C)C)C(=O)C(=O)NCc1ccccc1	5.54	
CCCC[C@H](NC(=O)O[C@H](CCCc1ccccc1)C(C)(C)C)C(=O)C(=O)N[C@H](C)c1ccccc1	9.10	

Continued, in another order:

pIC50 (Cathepsin K [1])	Compound	other results
9.15	CCCC[C@H](NC(=O)OC(C(C)(C)C)C(C)(C)C)C(=O)C(=O)N[C@H](C)c1ccccc1	
7.47	CCCC[C@H](NC(=O)OCC(C)(C)C)C(=O)C(=O)N[C@H](C)c1ccccc1	
8.96	CCCC[C@H](NC(=O)O[C@H](CCc1ccccc1)C(C)(C)C)C(=O)C(=O)N[C@H](C)c1ccccc1	
6.04	CCCC[C@H](NC(=O)O[C@@H](CCc1ccccc1)C(C)(C)C)C(=O)C(=O)N[C@H](C)c1ccccc1	
7.12	CCCC[C@H](NC(=O)OC(CC)CC)C(=O)C(=O)N[C@H](C)c1ccccc1	
5.38	CCCC[C@H](NC(=O)OC(C)(C)C)C(=O)C(=O)N[C@@H](C)c1ccccc1	
5.92	CCCC[C@H](NC(=O)OC(C)(C)C)C(=O)C(=O)N[C@H](C)c1ccccc1	
7.49	CCCC[C@H](NC(=O)OC(CCC)CCC)C(=O)C(=O)N[C@H](C)c1ccccc1	
7.16	CCCC[C@H](NC(=O)OC(CC(C)C)CC(C)C)C(=O)C(=O)N[C@H](C)c1ccccc1	
7.70	CCCC[C@H](NC(=O)OC(C)C(C)(C)C)C(=O)C(=O)N[C@H](C)c1ccccc1 (some centres undefined)	
